Calls of active or inactive are those of the source. The calls are words filed in the database; no cut-off is given here.
Experiments:
[1] = system: Vero; experiment: In vitro inhibitory activity against HSV-1 in vero cells of african green monkey at concentration 100 uM; Inactive; assay type: functional, cell-based; conditions: Chlorocebus sabaeus
[2] = Toxicity in Vero (African green monkey) cells at concentration 100 uM; compound found nontoxic; conditions: chlorocebus aethiops, in vitro
[3] = system: Vero; experiment: In vitro inhibitory activity against HSV-2 in vero cells of african green monkey at concentration 100 uM; Inactive; assay type: functional, cell-based; conditions: Chlorocebus sabaeus
[4] = species on record: Homo sapiens; experiment: In vitro inhibitory activity against HIV-1 in human peripheral blood mononuclear cells at concentration 100 uM; Inactive; assay type: functional
In short: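 Mitogen-stimulated PBM cells, three days old (10⁶ cells/mL), came from hepatitis- and HIV-1-seronegative donors. They were infected with HIV-1 strain LAV at about 100 TCID₅₀/mL. Compounds were added about 45 min post-infection and tested up to 100 μM. On day 5 the supernatant was clarified, virus pelleted, and reverse transcriptase activity measured. Cells came from three donors.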

[5] = system: Vero; experiment: In vitro inhibitory activity against HSV-1 in vero cells in african green monkey at concentration 100 uM; Inactive; assay type: functional, cell-based; conditions: Chlorocebus sabaeus
[6] = system: Vero; experiment: In vitro inhibitory activity against HSV-1 in Vero (African green monkey) cells at concentration 100 uM; Inactive; conditions: Chlorocebus sabaeus
[7] = system: Vero; experiment: In vitro inhibitory activity against HSV-2 in vero cells in african green monkey at concentration 100 uM; Inactive; assay type: functional, cell-based; conditions: Chlorocebus sabaeus
[8] = system: Vero; experiment: In vitro inhibitory activity against HSV-2 in Vero (African green monkey) cells at concentration 100 uM; Inactive; conditions: Chlorocebus sabaeus
[9] = Toxicity in Vero (African green monkey) cells at concentration 100 uM; compound found nontoxic; conditions: chlorocebus aethiops, in vitro; remark: listed apart in the source
[10] = system: Vero; experiment: In vitro inhibitory activity against HSV-1 in vero cells in african green monkey at concentration 100 uM; IA is inactive.; assay type: functional, cell-based; conditions: Chlorocebus sabaeus
[11] = system: Vero; experiment: In vitro inhibitory activity against HSV-2 in vero cells of african green monkey at concentration 100 uM; IA is inactive.; assay type: functional, cell-based; conditions: Chlorocebus sabaeus
[12] = Toxicity in Vero (African green monkey) cells at concentration 100 uM; compound was found nontoxic; conditions: chlorocebus aethiops, in vitro

SMILES | Activity [1] | Toxicity [2] | Activity [3] | Activity [4] | Activity [5] | Activity [6] | Activity [7] | Activity [8] | Toxicity [9] | Activity [10] | Activity [11] | Toxicity [12]
COC(=O)/C=C/n1cc(C)c(=O)[nH]c1=O | inactive | Non-toxic | inactive | – | – | – | – | – | – | – | – | –
COC(=O)COC(CC(=O)OC)n1cc(C)c(=O)[nH]c1=O (stereo not drawn) | – | – | – | inactive | inactive | inactive | inactive | inactive | Non-toxic | – | – | –
COC(=O)CC(SCCO)n1cc(C)c(=O)[nH]c1=O (stereo not drawn) | inactive | Non-toxic | inactive | – | – | – | – | – | – | – | – | –
Cc1cn(C(CCN=[N+]=[N-])OCCO)c(=O)[nH]c1=O (stereo not drawn) | – | – | – | inactive | inactive | inactive | inactive | inactive | Non-toxic | – | – | –
Cc1cn(C(CCO)OCCO)c(=O)[nH]c1=O (stereo not drawn) | – | – | – | inactive | inactive | inactive | inactive | inactive | Non-toxic | – | – | –
Cc1cn(C(CCO)SCCO)c(=O)[nH]c1=O (stereo not drawn) | – | – | – | inactive | – | – | – | – | – | No activity | No activity | Non-toxic

Source: ChEMBL document CHEMBL1124340, “Acyclic analogues of 3'-azido-3'-deoxythymidine as potential antiviral agents. Nucleoside synthesis by Michael addition” (J Med Chem, 1989)
